This note sets out measurements from ChEMBL document CHEMBL4334491, “Discovery of Benzamidine- and 1-Aminoisoquinoline-Based Human MAS-Related G-Protein-Coupled Receptor X1 (MRGPRX1) Agonists” (J Med Chem, 2019).

Data set [1] deals with T1, Mas-related G-protein coupled receptor member X1 (Homo sapiens, UniProt Q96LB2). Nature of the data set: Agonist activity at human MrgprX1 expressed in HEK293 cells incubated for 2 mins by Fluo4AM dye based FLIPR assay relative to BAM8-22. The class given is cell-based. The method, boiled down:
(§1)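 HEK293 cells stably expressing human MrgprX1 were plated at 25,000/well and grown 2 days. They were loaded with 2 μM Fluo-4 AM plus 1% Trypan Red in HBSS for 50 min at 37°C, then equilibrated 10 min at room temperature. Serially diluted compounds in HBSS were added, with BAM8-22 as positive control. FLIPR imaging ran 2 min, read as max–min fluorescence. EC50 is mean ± SD of ≥4 experiments.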

Data set [2] addresses T1, Mas-related G-protein coupled receptor member X1. The data set is described as follows: Agonist activity at human MrgprX1 expressed in HEK293 cells incubated for 2 mins by Fluo4AM dye based FLIPR assay. The class given is cell-based. The method, boiled down:
as §1

Data set [3] addresses Delta-type opioid receptor (Rattus norvegicus, UniProt P33533). The data set is described as follows: Displacement of [3H]DADLE from delta opioid receptor in rat brain after 60 mins by liquid scintillation counting method. The class given is tissue-based.
For another data set, the target named is Mu-type opioid receptor (Rattus norvegicus, UniProt P33535). Nature of the data set: Displacement of [3H]DAMGO from mu opioid receptor in rat brain after 60 mins by liquid scintillation counting method. The class given is tissue-based. On the technique in general: Displacement assays read how much labelled ligand stays bound in the presence of the test substance.

Data set [4] deals with Kappa-type opioid receptor (Rattus norvegicus, UniProt P34975). The data set is described as follows: Displacement of [3H]U-69,593 from kappa opioid receptor in rat brain after 60 mins by liquid scintillation counting method. The class given is tissue-based.
Data set [5] can be described thus: Half life in mouse liver microsomes. The class given is ADME, Microsome.
In data set [6] the target is T2, Mas-related G-protein coupled receptor member X1 (Mus musculus) (UniProt Q8CIP3).
T2 sequence (whole entry): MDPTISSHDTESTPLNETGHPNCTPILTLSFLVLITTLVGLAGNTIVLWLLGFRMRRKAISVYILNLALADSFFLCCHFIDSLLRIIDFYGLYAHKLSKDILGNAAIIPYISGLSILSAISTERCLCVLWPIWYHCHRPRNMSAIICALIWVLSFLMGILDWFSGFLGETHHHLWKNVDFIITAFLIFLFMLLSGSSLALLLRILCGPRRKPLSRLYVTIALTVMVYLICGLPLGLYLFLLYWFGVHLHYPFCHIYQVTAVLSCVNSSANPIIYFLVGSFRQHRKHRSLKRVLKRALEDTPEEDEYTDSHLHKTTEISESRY
The data set is described as follows: Agonist activity at mouse MRGPRC11 expressed in KNRK cells at 40 uM by Fura2-AM dye based FLIPR assay. The class given is cell-based.

Data set [7] can be described thus: Selectivity index, ratio of Ki for displacement of [3H]DADLE from delta opioid receptor in rat brain after 60 mins by liquid scintillation counting method to EC50 for agonist activity at human MrgprX1 expressed in HEK293 cells incubated for 2 mins by Fluo4AM dye based FLIPR assay. The class given is cell-based.
A short description of data set [8]: Selectivity index, ratio of Ki for displacement of [3H]DAMGO from mu opioid receptor in rat brain after 60 mins by liquid scintillation counting method to EC50 for agonist activity at human MrgprX1 expressed in HEK293 cells incubated for 2 mins by Fluo4AM dye based FLIPR assay. The class given is cell-based.
Data set [9] can be described thus: Selectivity index, ratio of Ki for [3H]U-69,593 from kappa opioid receptor in rat brain after 60 mins by liquid scintillation counting method to EC50 for agonist activity at human MrgprX1 expressed in HEK293 cells incubated for 2 mins by Fluo4AM dye based FLIPR assay. The class given is cell-based.
Data set [10] can be described thus: AUC in CD1 mouse plasma at 10 mg/kg, iv administered as single dose by LC-MS/MS analysis. The note with it: in vivo. The class given is ADME, organism-based. The method, boiled down:
(§2)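 Male CD1 mice (25–30 g) received a single 10 mg/kg iv dose, n=3 per time point, and were killed by CO2 at set times. Plasma came from cardiac-puncture blood spun at 3,000 g for 15 min. Spinal cords were flash frozen. Samples were extracted in acetonitrile with losartan internal standard and quantified by LC/MS/MS. Calibration covered 0.01–10 nmol/mL, built with 1/x-weighted linear regression in naive matrix.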

Data set [11] in a line: AUC in CD1 mouse spinal cord at 10 mg/kg, iv administered as single dose by LC-MS/MS analysis. The class given is ADME, organism-based. The note with it: in vivo. The method in brief: as §2
Data set [12] in a line: Ratio of AUC in spinal cord to AUC in plasma of CD1 mouse at 10 mg/kg, iv administered as single dose by LC-MS/MS analysis. The class given is ADME, organism-based. The method in brief:
as §2

Data set [13] can be described thus: Half life in CD1 mouse at 10 mg/kg, iv administered as single dose by LC-MS/MS analysis. The class given is ADME, organism-based. To be noted: in vivo. The method, boiled down:
as §2

The target of data set [14] is T1, Mas-related G-protein coupled receptor member X1. Nature of the data set: Agonist activity at human MRGPRX1 in DRG neurons obtained from humanized MrgprX1 mouse assessed as inhibition of high-voltage-activated Ca2+ currents 5 uM at -80 mV holding potential. The class given is functional. The method, boiled down:
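DRG neurons from 3–4-week-old MrgprX1 mice, enzyme-dissociated, cultured with NGF and GDNF and used at 20–40 h. Whole-cell patch clamp of MrgprA3-GFP neurons at 21–23 °C in NMDG-Cl/5 mM BaCl2 bath, pH 7.4. Holding −80 mV, step to −40 mV 20 ms, −60 mV 20 ms, then −10 mV 40 ms evoking HVA current. P/4 leak subtraction. Currents compared before/after bath application.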

Data set [15] shares this target. The data set is described as follows: Agonist activity at human MRGPRX1 in DRG neurons obtained from humanized MrgprX1 mouse assessed as inhibition of high-voltage-activated Ca2+ currents 10 uM at -80 mV holding potential. The class given is functional. The method, boiled down: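 DRG neurons from 3–4-week-old humanized MrgprX1 mice were dispase/collagenase-dissociated, cultured with NGF and GDNF, and used after 20–40 h. Whole-cell patch clamp was done in Ba2+/NMDG extracellular solution, pH 7.4, at 21–23°C. Cells were held at −80 mV, stepped to −40 mV, then −60 mV, then −10 mV for 40 ms to evoke HVA currents. Compound was bath-applied; P/4 leak subtraction.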

Data set [16] shares this target. The data set is described as follows: Agonist activity at human MrgprX1 expressed in HEK293 cells up to 100 uM incubated for 2 mins by Fluo4AM dye based FLIPR assay relative to BAM8-22. The class given is cell-based. The method, boiled down: as §1

Calls of active or inactive are those of the source. The rule behind the calls is not given here. Where only a bound is given, the exact number is not on record here.

T1 sequence (Q96LB2 whole entry): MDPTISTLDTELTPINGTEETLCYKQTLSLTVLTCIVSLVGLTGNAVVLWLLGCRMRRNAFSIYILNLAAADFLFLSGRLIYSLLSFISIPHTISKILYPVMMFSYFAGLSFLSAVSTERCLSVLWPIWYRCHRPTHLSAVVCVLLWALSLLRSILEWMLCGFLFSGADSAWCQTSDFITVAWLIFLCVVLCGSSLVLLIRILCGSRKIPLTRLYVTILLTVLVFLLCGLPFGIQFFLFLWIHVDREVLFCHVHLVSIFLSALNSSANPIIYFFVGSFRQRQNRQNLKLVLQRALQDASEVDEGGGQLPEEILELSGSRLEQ
Chain of Mu-type opioid receptor (P33535 whole entry): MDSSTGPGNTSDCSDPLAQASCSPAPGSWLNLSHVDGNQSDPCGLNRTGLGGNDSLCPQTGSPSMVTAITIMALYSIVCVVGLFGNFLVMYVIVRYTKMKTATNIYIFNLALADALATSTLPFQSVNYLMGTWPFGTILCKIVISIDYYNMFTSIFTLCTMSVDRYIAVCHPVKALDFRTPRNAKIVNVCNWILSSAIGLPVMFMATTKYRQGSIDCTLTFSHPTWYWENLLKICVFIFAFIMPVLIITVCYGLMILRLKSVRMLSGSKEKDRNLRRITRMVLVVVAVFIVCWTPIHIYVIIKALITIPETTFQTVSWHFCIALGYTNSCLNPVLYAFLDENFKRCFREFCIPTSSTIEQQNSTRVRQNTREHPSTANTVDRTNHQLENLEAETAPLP
Chain of Delta-type opioid receptor (P33533 whole entry): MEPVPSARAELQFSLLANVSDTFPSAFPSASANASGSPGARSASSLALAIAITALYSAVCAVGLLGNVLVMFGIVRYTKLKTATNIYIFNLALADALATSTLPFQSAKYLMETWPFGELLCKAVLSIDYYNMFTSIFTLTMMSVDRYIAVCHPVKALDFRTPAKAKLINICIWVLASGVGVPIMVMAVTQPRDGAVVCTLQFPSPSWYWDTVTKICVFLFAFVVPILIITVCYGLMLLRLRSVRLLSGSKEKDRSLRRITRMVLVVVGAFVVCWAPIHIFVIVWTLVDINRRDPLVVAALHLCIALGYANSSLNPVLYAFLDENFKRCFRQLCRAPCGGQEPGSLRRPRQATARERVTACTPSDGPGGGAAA
Chain of Kappa-type opioid receptor (P34975 whole entry): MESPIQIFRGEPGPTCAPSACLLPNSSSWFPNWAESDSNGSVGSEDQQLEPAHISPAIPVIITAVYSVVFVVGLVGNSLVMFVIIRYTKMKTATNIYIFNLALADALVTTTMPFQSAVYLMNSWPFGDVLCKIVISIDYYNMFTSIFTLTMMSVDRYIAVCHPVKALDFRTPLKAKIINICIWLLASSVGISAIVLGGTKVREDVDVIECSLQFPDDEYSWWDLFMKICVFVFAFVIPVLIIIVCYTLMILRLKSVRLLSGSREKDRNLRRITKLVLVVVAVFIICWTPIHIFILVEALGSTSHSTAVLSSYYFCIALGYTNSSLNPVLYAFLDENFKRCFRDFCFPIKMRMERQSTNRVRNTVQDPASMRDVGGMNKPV

The Emax is the greatest response seen or fitted, relative to the assay's reference. Broadly, the EC50 is the concentration needed to bring the measured effect to its halfway point. Read a low EC50 as greater potency. Compound `CCCCS(=O)(=O)Nc1ccc(C)cc1Oc1ccc(C(=N)N)cc1` showed an Emax in data set [1] of over 95%. The EC50 in data set [2] was found to be 2200 nM.
For the compound `COc1cc(CNc2ccc(C(=N)N)cc2)ccc1OCc1ccc(-n2cccc2)cc1`, the Emax in [1] is over 95%. In data set [2], this compound gave an EC50 of 680 nM.
The corresponding values for `COc1cc(CNc2ccc(C(=N)N)cc2)ccc1OCc1cccnc1` are over 95% and 5200 nM.
Consider `COc1cc(CNc2ccc(C(=N)N)cc2)ccc1OCCC(C)C`, for which the Emax in [1] is over 95%. Also, the EC50 in data set [2] was determined as 1900 nM.
The matching figures for `COc1ccccc1S(=O)(=O)Nc1ccc(C)cc1Oc1ccccc1C(=N)N`: over 95% and 23000 nM.
The matching figures for `Cc1ccc(NS(=O)(=O)c2ccccc2OC(F)(F)F)c(Oc2ccc(C(=N)N)cc2)c1`: over 95% and 150 nM.
The Ki is the dissociation constant of the complex between target and ligand, obtained from inhibition or displacement. For `COc1ccccc1S(=O)(=O)Nc1ccc(C)cc1Oc1ccc(C(=N)N)cc1`, the Emax in data set [1] is over 95%. In [2], this compound yielded an EC50 of 100 nM. Also, the Ki in data set [3] is 220 nM; on Mu-type opioid receptor it was 72.7 nM; in [4] it was 1430 nM.
Turning to `CCCCS(=O)(=O)Nc1ccccc1Oc1ccc(C(=N)N)cc1`, the Emax in data set [1] was over 95%. Moreover, the EC50 in [2] amounted to 300 nM.
The term half-life denotes how long it takes for the measured level to halve. Higher therefore signals slow loss. Usually Kp stands for tissue or fluid exposure divided by exposure in the circulation. As for `COc1ccccc1S(=O)(=O)Nc1ccc(C)cc1Oc1ccc2c(N)nccc2c1`, the half-life in data set [5] was under 15 min; in data set [13] it was 19.8 min. The same compound gave an Emax in [1] of over 95%. For the same compound, a half-maximal response in data set [2] (EC50) required 50 nM. Moreover, the result in data set [6] was inactive. The Ki in data set [3] was determined as 2470 nM; at Mu-type opioid receptor it was 3730 nM; in [4], 12100 nM. In addition, the Ratio in data set [7] is 50; in data set [8] it was 75; in [9], 242. Besides, the AUC was 0.9 µM·h in data set [10] and 5.66 nmol·h/g in data set [11]. Moreover, the Kp in data set [12] stood at 6.3.
Take `CCCCS(=O)(=O)Nc1cc(C)ccc1Oc1ccc(C(=N)N)cc1`: in data set [1], the Emax was over 95%. Besides, the 50% effective concentration (EC50) in [2] turned out to be 920 nM.
`COc1cc(CNc2ccc(C(=N)N)cc2)ccc1OCc1ccsc1` came in with an Emax in data set [1] of over 95%. The compound also returned an EC50 in data set [2] of 290 nM.
The corresponding values for `N=C(N)c1ccc(NCc2ccc(OCc3ccccc3)cc2)cc1` are over 95% and 5200 nM.
In the case of H-VGRPEWWMDYQKRYG-OH, the inhibition entry in data set [14] was “Active”.
Consider `COc1cc(CNc2cccc(C(=N)N)c2)ccc1OCc1ccccc1`, for which the Emax in data set [1] was over 95%. In data set [2], the midpoint of the response, the EC50, lay at 3300 nM.
The corresponding values for `Cc1ccc(NS(=O)(=O)c2ccc(F)cc2)c(Oc2ccc(C(=N)N)cc2)c1` are over 95% and 2100 nM.
The matching figures for `COc1ccccc1S(=O)(=O)Nc1ccc(C)cc1Oc1cccc(C(=N)N)c1`: over 95% and 3600 nM.
Consider `COc1cc(CNc2ccc(C(=N)N)cc2)ccc1OCc1ccccc1`, for which the Emax in data set [1] was over 95%. In data set [2], this compound gave an EC50 of 510 nM. The inhibition result in [15] is “Active”.
Take `Cc1ccc(S(=O)(=O)Nc2ccc(C)cc2Oc2ccc(C(=N)N)cc2)cc1`: the Emax in [1] was over 95%. Moreover, the EC50 in data set [2] came to 160 nM.
For `COc1cc(CNc2ccccc2C(=N)N)ccc1OCc1ccccc1`, in [16], the result was inactive. In data set [2], this compound had an EC50 of over 100000 nM. Moreover, the inhibition result in data set [15] is “inactive”.
As for `COc1ccccc1S(=O)(=O)Nc1ccc(C)cc1Oc1ccc2sc(N)nc2c1`, the outcome in data set [16] was inactive. In [2], this compound had an EC50 of over 100000 nM.
For `COc1cc(CNc2ccc3c(N)nccc3c2)ccc1OCc1ccccc1`, the Emax in data set [1] is over 95%. In [2], this compound gave an EC50 of 3700 nM.
